This passage reports MIC results from ChEMBL document CHEMBL1268850, “Search for antifungal compounds from the wood of durable tropical trees” (2010).

In brackets after ≈: the same amount, converted by molar mass.

As usually defined, the MIC is the lowest concentration found to suppress growth. Lower therefore signals inhibition by little substance.

Test [1] concerns Microsporum canis. Kind of test: Antifungal activity against Microsporum canis LMGO 22 after 5 days microdilution technique. The test is classed as functional. The following applies: LMGO 22, 120 h. A digest of the protocol:
(§1)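 Dermatophytes were maintained on potato dextrose agar and subcultured 5 days at 28 °C before testing. Microdilution followed CLSI M38-A, with extracts at 500 to 0.98 µg/mL and pure compounds at 256 to 0.5 µg/mL. Fluconazole and itraconazole were the references. Plates were incubated at 32 °C and read after 5 days. MIC is the lowest concentration preventing visible growth, in triplicate.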

In test [2] the test system is Trichophyton rubrum. The experiment in a line: Antifungal activity against Trichophyton rubrum LMGO 4218 after 5 days microdilution technique. The test is classed as functional. The following applies: LMGO 4218, 120 h. A digest of the protocol:
as §1

Test [3] concerns Nakaseomyces glabratus. Kind of test: Antifungal activity against Candida glabrata LMGO 44 after 5 days microdilution technique. The test is classed as functional. The following applies: LMGO 44, 120 h. A digest of the protocol: (§2)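 Yeasts were kept on potato dextrose agar and subcultured 2 days at 28 °C before testing. Broth microdilution followed CLSI M27-A2. Crude extracts were tested at 500 to 0.98 µg/mL and pure compounds at 256 to 0.5 µg/mL. Fluconazole (64 to 0.125 µg/mL) and itraconazole (16 to 0.031 µg/mL) served as references. Plates were incubated at 32 °C. MIC is the lowest concentration with no visible growth, in triplicate.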
(Broth dilution looks for growth in wells or tubes with falling amounts of substance.)

The test system of test [4] is Trichophyton mentagrophytes. Kind of test: Antifungal activity against Trichophyton mentagrophytes LMGO 09 after 5 days microdilution technique. The following applies: LMGO 09, 120 h. The test is classed as functional. A digest of the protocol:
as §1

Test [5] deals with Nannizzia gypsea. Kind of test: Antifungal activity against Microsporum gypseum LMGO 10 after 5 days microdilution technique. The test is classed as functional. The following applies: LMGO 10, 120 h. A digest of the protocol:
as §1

Test [6] has as its system Nannizzia gypsea. Kind of test: Antifungal activity against Microsporum gypseum LMGO 533 after 5 days microdilution technique. The test is classed as functional. The following applies: LMGO 533, 120 h. A digest of the protocol: as §1
The test system of test [7] is Cryptococcus gattii species complex. Kind of test: Antifungal activity against Cryptococcus gattii LMGO L1 after 5 days microdilution technique. The following applies: LMGO L1, 120 h. The test is classed as functional, Cryptococcus bacillisporus. A digest of the protocol:
as §2

In test [8] the test system is Trichophyton mentagrophytes. Kind of test: Antifungal activity against Trichophyton mentagrophytes LMGO 1931 after 5 days microdilution technique. The test is classed as functional. The following applies: LMGO 1931, 120 h. A digest of the protocol:
as §1

Test [9] concerns Trichophyton rubrum. Kind of test: Antifungal activity against Trichophyton rubrum LMGO 08 after 5 days microdilution technique. The test is classed as functional. The following applies: LMGO 08, 120 h. A digest of the protocol: as §1
Test [10] has as its system Pichia kudriavzevii. Kind of test: Antifungal activity against Candida krusei LMGO 174 after 5 days microdilution technique. The test is classed as functional. The following applies: LMGO 174, 120 h. A digest of the protocol:
as §2

Test [11] has as its system Candida albicans. Kind of test: Antifungal activity against Candida albicans ATCC 10231 after 5 days microdilution technique. The test is classed as functional. The following applies: ATCC 10231, 120 h. A digest of the protocol:
as §2

Test [12] relates to Microsporum canis. The experiment in a line: Antifungal activity against Microsporum canis LMGO 02 after 5 days microdilution technique. The test is classed as functional. The following applies: LMGO 02, 120 h. A digest of the protocol: as §1
The test system of test [13] is Candida albicans. Kind of test: Antifungal activity against Candida albicans LMGO 102 after 5 days microdilution technique. The test is classed as functional. The following applies: LMGO 102, 120 h. A digest of the protocol:
as §2

For test [14], the system named is Trichophyton rubrum. The experiment in a line: Antifungal activity against Trichophyton rubrum LMGO 06 after 5 days microdilution technique. The test is classed as functional. The following applies: LMGO 06, 120 h. A digest of the protocol: as §1
The test system of test [15] is Candida parapsilosis. Kind of test: Antifungal activity against Candida parapsilosis ATCC 22019 after 5 days microdilution technique. The test is classed as functional. The following applies: Lodderomyces parapsilosis, ATCC 22019, 120 h. A digest of the protocol:
as §2

Test [16] relates to Candida parapsilosis. Kind of test: Antifungal activity against Candida parapsilosis LMGO 05 after 2 days microdilution technique. The following applies: Lodderomyces parapsilosis, LMGO 05, 48 h.
For test [17], the system named is Candida albicans. The experiment in a line: Antifungal activity against Candida albicans ATCC 10231 after 2 days microdilution technique. The following applies: ATCC 10231, 48 h.
Test [18] has as its system Pichia kudriavzevii. The experiment in a line: Antifungal activity against Candida krusei LMGO 174 after 2 days microdilution technique. The following applies: LMGO 174, 48 h.
Test [19] deals with Candida albicans. The experiment in a line: Antifungal activity against Candida albicans LMGO 102 after 2 days microdilution technique. The following applies: LMGO 102, 48 h.
In test [20] the test system is Candida parapsilosis. Kind of test: Antifungal activity against Candida parapsilosis ATCC 22019 after 2 days microdilution technique. The following applies: Lodderomyces parapsilosis, ATCC 22019, 48 h.
In test [21] the test system is Nakaseomyces glabratus. Kind of test: Antifungal activity against Candida glabrata LMGO 44 after 2 days microdilution technique. The following applies: LMGO 44, 48 h.
In test [22] the test system is Cryptococcus gattii species complex. The experiment in a line: Antifungal activity against Cryptococcus gattii LMGO L1 after 2 days microdilution technique. The following applies: LMGO L1, 48 h.

In the case of `OC(Cn1cncn1)(Cn1cncn1)c1ccc(F)cc1F` [FLUCONAZOLE], the MIC was above 64 µg/mL in the test with Microsporum canis [1]; 32 µg/mL (≈ 104 µM) against Trichophyton rubrum [2]; 4 µg/mL (≈ 13.1 µM) in the test with Nakaseomyces glabratus [3]; 16 µg/mL (≈ 52.2 µM) in test [4]; 16 µg/mL (≈ 52.2 µM) in the test with Nannizzia gypsea [5]; 64 µg/mL (≈ 209 µM) in the test with Nannizzia gypsea [6]. Also, the MIC was above 64 µg/mL in test [7]; 4 µg/mL (≈ 13.1 µM) in test [8]; 8 µg/mL (≈ 26.1 µM) in the test on Trichophyton rubrum [9]; 8 µg/mL (≈ 26.1 µM) in the test with Pichia kudriavzevii [10]; above 64 µg/mL against Candida albicans [11]; above 64 µg/mL against Microsporum canis [12]. Also, the MIC with Candida albicans [13] was 1 µg/mL (≈ 3.27 µM); in the test on Trichophyton rubrum [14] it was 4 µg/mL (≈ 13.1 µM); against Candida parapsilosis [15] it was above 64 µg/mL; against Candida parapsilosis [16] it was 4 µg/mL (≈ 13.1 µM).
`CCC(C)n1ncn(-c2ccc(N3CCN(c4ccc(OCC5COC(Cn6cncn6)(c6ccc(Cl)cc6Cl)O5)cc4)CC3)cc2)c1=O` (centres undefined) [ITRACONAZOLE]: the MIC worked out at 0.5 µg/mL (≈ 0.709 µM) in the test on Candida albicans [17]; 16 µg/mL (≈ 22.7 µM) against Pichia kudriavzevii [18]; 16 µg/mL (≈ 22.7 µM) in the test with Microsporum canis [1]; 0.5 µg/mL (≈ 0.709 µM) against Trichophyton rubrum [2]; 0.25 µg/mL (≈ 0.354 µM) in test [4]; 0.25 µg/mL (≈ 0.354 µM) against Nannizzia gypsea [5]. In addition, the MIC is above 16 µg/mL against Candida albicans [19]; 0.975 µg/mL (≈ 1.38 µM) with Nannizzia gypsea [6]; 0.25 µg/mL (≈ 0.354 µM) in the test on Candida parapsilosis [20]; 0.5 µg/mL (≈ 0.709 µM) in test [8]; 0.125 µg/mL (≈ 0.177 µM) against Trichophyton rubrum [9]; 0.5 µg/mL (≈ 0.709 µM) in the test on Nakaseomyces glabratus [21]. Further, the MIC is 16 µg/mL (≈ 22.7 µM) against Microsporum canis [12], 2 µg/mL (≈ 2.83 µM) in [22], 0.125 µg/mL (≈ 0.177 µM) against Trichophyton rubrum [14] and 0.25 µg/mL (≈ 0.354 µM) against Candida parapsilosis [16].
Turning to `C=CCCCCCCCC[C@@H]1C[C@H](C[C@@H](O)CO)C(=O)O1` [RUBRENOLIDE], the MIC against Candida albicans [17] was 64 µg/mL (≈ 214 µM); in the test with Pichia kudriavzevii [18], 64 µg/mL (≈ 214 µM); against Microsporum canis [1], 128 µg/mL (≈ 429 µM); in the test on Trichophyton rubrum [2] it was 16 µg/mL (≈ 53.6 µM); in [4], 8 µg/mL (≈ 26.8 µM); with Nannizzia gypsea [5], 16 µg/mL (≈ 53.6 µM). The MIC against Candida albicans [19] is 16 µg/mL (≈ 53.6 µM); against Nannizzia gypsea [6] it was 256 µg/mL (≈ 858 µM); with Candida parapsilosis [20], 32 µg/mL (≈ 107 µM); in test [8] it was 64 µg/mL (≈ 214 µM); in the test with Trichophyton rubrum [9], 8 µg/mL (≈ 26.8 µM); in the test with Nakaseomyces glabratus [21], 4 µg/mL (≈ 13.4 µM). In addition, the MIC against Microsporum canis [12] is 16 µg/mL (≈ 53.6 µM); in [22], 256 µg/mL (≈ 858 µM); against Trichophyton rubrum [14] it was 8 µg/mL (≈ 26.8 µM); in the test on Candida parapsilosis [16], 32 µg/mL (≈ 107 µM).
As for `C#CCCCCCCCC[C@@H]1C[C@H](C[C@@H](O)CO)C(=O)O1` [RUBRYNOLIDE], the MIC stood at 128 µg/mL (≈ 432 µM) with Candida albicans [17]; 64 µg/mL (≈ 216 µM) in the test on Pichia kudriavzevii [18]; 64 µg/mL (≈ 216 µM) in the test on Microsporum canis [1]; 32 µg/mL (≈ 108 µM) in the test on Trichophyton rubrum [2]; 32 µg/mL (≈ 108 µM) in test [4]; 32 µg/mL (≈ 108 µM) against Nannizzia gypsea [5]. For the same compound, the MIC is 32 µg/mL (≈ 108 µM) against Candida albicans [19]; 32 µg/mL (≈ 108 µM) with Nannizzia gypsea [6]; 128 µg/mL (≈ 432 µM) in the test on Candida parapsilosis [20]; above 256 µg/mL in test [8]; 32 µg/mL (≈ 108 µM) in the test on Trichophyton rubrum [9]; 32 µg/mL (≈ 108 µM) in the test on Nakaseomyces glabratus [21]. Moreover, the MIC in the test with Microsporum canis [12] came to 32 µg/mL (≈ 108 µM); in test [22] it was 128 µg/mL (≈ 432 µM); in the test on Trichophyton rubrum [14] it was 32 µg/mL (≈ 108 µM); with Candida parapsilosis [16] it was 128 µg/mL (≈ 432 µM).
